From PMC10339703 (Clinical and Translational Science, 2023)

Legend:
monkeys = experiment: Multiple-dose toxicity study up to 28 days in monkeys; assay type: in vivo
[1] = Metabolite profile in liver microsomes; assay type: in vitro ADME
healthy subjects = experiment: Safety and tolerability; assay type: in vivo, human
Method in brief: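 Randomized, double-blind, placebo-controlled (6:2, n = 8/cohort) single oral doses in healthy adults after ≥10 h fast, with sentinel pair observed 24 h first. TEAEs were graded by nature, incidence, severity, seriousness and outcome, coded in MedDRA 23.0. ADR: any AE whose causality to test compound could not be ruled out. Labs, vital signs, examinations and 12-lead ECGs were also monitored.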

For O[C@H]1CCCN[C@@H]1CCCn1cnc2c(Cl)c(Cl)ccc21 [Bersiporocin], the “maximum recommended starting dose for a 60 kg adult” value (monkeys; calculated from NOAEL in monkeys, safety factor = 10) was 154.8 mg, the “clinical observation in toxicity study” value (monkeys; monkeys, concluded not to be an adverse event, transient) was “vomiting was observed” and the “number of metabolites identified” value [1] was 21. For the same molecule, the “ADRs, number of events” value (healthy subjects; SAD single 100 mg capsule) was 3, the “Abdominal discomfort (ADR), subjects n (%)” value (“Abdominal discomfort … (%)” for short) (healthy subjects; SAD single 100 mg capsule) was 0 and the “Abdominal distension (ADR), subjects n (%)” value (shortened to “Abdominal distension … (%)”) (healthy subjects; SAD single 100 mg capsule) was 0. The “Abdominal pain (ADR), subjects n (%)” value (healthy subjects; SAD single 100 mg capsule) was 0, the “Abdominal pain upper (ADR), subjects n (%)” value (“Abdominal pain upper … (%)” below) (healthy subjects; SAD single 100 mg capsule) was 0 and the “Constipation (ADR), subjects n (%)” value (healthy subjects; SAD single 100 mg capsule) was 0. For the same molecule, the “Decreased appetite (ADR), subjects n (%)” value (healthy subjects; SAD single 100 mg capsule) was 0, the “Diarrhea (ADR), subjects n (%)” value (healthy subjects; SAD single 100 mg capsule) was 0 and the “Dysgeusia (ADR), subjects n (%)” value (healthy subjects; SAD single 100 mg capsule) was 0. For the same molecule, the “Epigastric discomfort (ADR), subjects n (%)” value (from here on “Epigastric discomfort … (%)”) (healthy subjects; SAD single 100 mg capsule) was 0, the “Gastroesophageal reflux disease (ADR), number of events” value (healthy subjects; SAD single 100 mg capsule) was 1 and the “Gastroesophageal reflux disease (ADR), subjects n (%)” value (“Gastroesophageal reflux disease … (%)” below) (healthy subjects; SAD single 100 mg capsule) was 1 (16.7). For the same molecule, the “Headache (ADR), subjects n (%)” value (healthy subjects; SAD single 100 mg capsule) was 0, the “Hypersensitivity (ADR), subjects n (%)” value (healthy subjects; SAD single 100 mg capsule) was 0 and the “Hypotension (ADR), subjects n (%)” value (healthy subjects; SAD single 100 mg capsule) was 0. The “Malaise (ADR), subjects n (%)” value (healthy subjects; SAD single 100 mg capsule) was 0, the “Nausea (ADR), number of events” value (healthy subjects; SAD single 100 mg capsule) was 1 and the “Nausea (ADR), subjects n (%)” value (healthy subjects; SAD single 100 mg capsule) was 1 (16.7). The “Neutropenia (ADR), number of events” value (healthy subjects; SAD single 100 mg capsule) was 1, the “Neutropenia (ADR), subjects n (%)” value (healthy subjects; SAD single 100 mg capsule) was 1 (16.7) and the “Oropharyngeal pain (ADR), subjects n (%)” value (healthy subjects; SAD single 100 mg capsule) was 0. The “Photosensitivity reaction (ADR), subjects n (%)” value (healthy subjects; SAD single 100 mg capsule) was 0, the “Subjects with ADRs, n (%)” value (healthy subjects; SAD single 100 mg capsule) was 3 (50.0) and the “Tachycardia (ADR), subjects n (%)” value (healthy subjects; SAD single 100 mg capsule) was 0. For the same molecule, the “Vertigo (ADR), subjects n (%)” value (healthy subjects; SAD single 100 mg capsule) was 0, the “Vomiting (ADR), subjects n (%)” value (healthy subjects; SAD single 100 mg capsule) was 0 and the “ADRs, number of events” value (healthy subjects; SAD single 100 mg solution) was 12. For the same molecule, the “Abdominal discomfort … (%)” value (healthy subjects; SAD single 100 mg solution) was 0, the “Abdominal distension … (%)” value (healthy subjects; SAD single 100 mg solution) was 0 and the “Abdominal pain (ADR), subjects n (%)” value (healthy subjects; SAD single 100 mg solution) was 0. The “Abdominal pain upper … (%)” value (healthy subjects; SAD single 100 mg solution) was 0, the “Constipation (ADR), subjects n (%)” value (healthy subjects; SAD single 100 mg solution) was 0 and the “Decreased appetite (ADR), subjects n (%)” value (healthy subjects; SAD single 100 mg solution) was 0. The “Diarrhea (ADR), subjects n (%)” value (healthy subjects; SAD single 100 mg solution) was 0, the “Dysgeusia (ADR), number of events” value (healthy subjects; SAD single 100 mg solution) was 1 and the “Dysgeusia (ADR), subjects n (%)” value (healthy subjects; SAD single 100 mg solution) was 1 (16.7). The “Epigastric discomfort … (%)” value (healthy subjects; SAD single 100 mg solution) was 0, the “Gastroesophageal reflux disease … (%)” value (healthy subjects; SAD single 100 mg solution) was 0 and the “Headache (ADR), number of events” value (healthy subjects; SAD single 100 mg solution) was 2. The “Headache (ADR), subjects n (%)” value (healthy subjects; SAD single 100 mg solution) was 2 (33.3), the “Hypersensitivity (ADR), subjects n (%)” value (healthy subjects; SAD single 100 mg solution) was 0 and the “Hypotension (ADR), subjects n (%)” value (healthy subjects; SAD single 100 mg solution) was 0. The “Malaise (ADR), subjects n (%)” value (healthy subjects; SAD single 100 mg solution) was 0, the “Nausea (ADR), number of events” value (healthy subjects; SAD single 100 mg solution) was 5 and the “Nausea (ADR), subjects n (%)” value (healthy subjects; SAD single 100 mg solution) was 5 (83.3). The “Neutropenia (ADR), subjects n (%)” value (healthy subjects; SAD single 100 mg solution) was 0, the “Oropharyngeal pain (ADR), subjects n (%)” value (healthy subjects; SAD single 100 mg solution) was 0 and the “Photosensitivity reaction (ADR), subjects n (%)” value (healthy subjects; SAD single 100 mg solution) was 0. The “Subjects with ADRs, n (%)” value (healthy subjects; SAD single 100 mg solution) was 5 (83.3), the “Tachycardia (ADR), subjects n (%)” value (healthy subjects; SAD single 100 mg solution) was 0 and the “Vertigo (ADR), subjects n (%)” value (healthy subjects; SAD single 100 mg solution) was 0. The “Vomiting (ADR), number of events” value (healthy subjects; SAD single 100 mg solution) was 4, the “Vomiting (ADR), subjects n (%)” value (healthy subjects; SAD single 100 mg solution) was 4 (66.7) and the “ADRs, number of events” value (healthy subjects; SAD single 300 mg capsule) was 15. For the same molecule, the “Abdominal discomfort … (%)” value (healthy subjects; SAD single 300 mg capsule) was 0, the “Abdominal distension (ADR), number of events” value (healthy subjects; SAD single 300 mg capsule) was 1 and the “Abdominal distension … (%)” value (healthy subjects; SAD single 300 mg capsule) was 1 (16.7). For the same molecule, the “Abdominal pain (ADR), number of events” value (healthy subjects; SAD single 300 mg capsule) was 2, the “Abdominal pain (ADR), subjects n (%)” value (healthy subjects; SAD single 300 mg capsule) was 2 (33.3) and the “Abdominal pain upper … (%)” value (healthy subjects; SAD single 300 mg capsule) was 0. The “Constipation (ADR), subjects n (%)” value (healthy subjects; SAD single 300 mg capsule) was 0, the “Decreased appetite (ADR), number of events” value (healthy subjects; SAD single 300 mg capsule) was 1 and the “Decreased appetite (ADR), subjects n (%)” value (healthy subjects; SAD single 300 mg capsule) was 1 (16.7). The “Diarrhea (ADR), number of events” value (healthy subjects; SAD single 300 mg capsule) was 2, the “Diarrhea (ADR), subjects n (%)” value (healthy subjects; SAD single 300 mg capsule) was 2 (33.3) and the “Dysgeusia (ADR), subjects n (%)” value (healthy subjects; SAD single 300 mg capsule) was 0. The “Epigastric discomfort … (%)” value (healthy subjects; SAD single 300 mg capsule) was 0, the “Gastroesophageal reflux disease … (%)” value (healthy subjects; SAD single 300 mg capsule) was 0 and the “Headache (ADR), number of events” value (healthy subjects; SAD single 300 mg capsule) was 1. The “Headache (ADR), subjects n (%)” value (healthy subjects; SAD single 300 mg capsule) was 1 (16.7), the “Hypersensitivity (ADR), subjects n (%)” value (healthy subjects; SAD single 300 mg capsule) was 0 and the “Hypotension (ADR), subjects n (%)” value (healthy subjects; SAD single 300 mg capsule) was 0. For the same molecule, the “Malaise (ADR), number of events” value (healthy subjects; SAD single 300 mg capsule) was 1, the “Malaise (ADR), subjects n (%)” value (healthy subjects; SAD single 300 mg capsule) was 1 (16.7) and the “Nausea (ADR), number of events” value (healthy subjects; SAD single 300 mg capsule) was 4. The “Nausea (ADR), subjects n (%)” value (healthy subjects; SAD single 300 mg capsule) was 3 (50.0), the “Neutropenia (ADR), subjects n (%)” value (healthy subjects; SAD single 300 mg capsule) was 0 and the “Oropharyngeal pain (ADR), subjects n (%)” value (healthy subjects; SAD single 300 mg capsule) was 0.
